For test [1], the target named is T1, Phenylalanine--tRNA ligase alpha subunit (Staphylococcus aureus, UniProt P68849).
T1 sequence (P68849 whole entry): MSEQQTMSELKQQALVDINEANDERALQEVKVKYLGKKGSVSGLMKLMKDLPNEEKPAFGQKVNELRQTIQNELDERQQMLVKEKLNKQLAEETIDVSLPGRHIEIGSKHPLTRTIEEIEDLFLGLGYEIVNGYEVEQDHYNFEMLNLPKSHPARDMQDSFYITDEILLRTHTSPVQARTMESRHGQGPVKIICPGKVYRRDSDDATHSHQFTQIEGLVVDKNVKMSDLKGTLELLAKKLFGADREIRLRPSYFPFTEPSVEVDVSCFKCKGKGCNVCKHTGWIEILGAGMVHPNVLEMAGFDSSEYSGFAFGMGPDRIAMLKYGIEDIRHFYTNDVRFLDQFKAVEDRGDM
As to the kind of experiment: Inhibitory concentration against Staphylococcus aureus Phenylalanyl-tRNA synthetase. Put shortly: (§1)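 Recombinant bacterial FRS (S. aureus WCUH29 enzyme cloned and overexpressed in E. coli; S. pneumoniae and H. influenzae enzymes overexpressed and purified the same way). IC50 from the full aminoacylation reaction with SPA read-out. Phenylalanine was held at the Km of each enzyme.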

Test [2] concerns the target T2, Phenylalanine--tRNA ligase alpha subunit (Streptococcus pneumoniae serotype 4 (strain ATCC BAA-334 / TIGR4), UniProt Q97S36).
T2 sequence (Q97S36 whole entry): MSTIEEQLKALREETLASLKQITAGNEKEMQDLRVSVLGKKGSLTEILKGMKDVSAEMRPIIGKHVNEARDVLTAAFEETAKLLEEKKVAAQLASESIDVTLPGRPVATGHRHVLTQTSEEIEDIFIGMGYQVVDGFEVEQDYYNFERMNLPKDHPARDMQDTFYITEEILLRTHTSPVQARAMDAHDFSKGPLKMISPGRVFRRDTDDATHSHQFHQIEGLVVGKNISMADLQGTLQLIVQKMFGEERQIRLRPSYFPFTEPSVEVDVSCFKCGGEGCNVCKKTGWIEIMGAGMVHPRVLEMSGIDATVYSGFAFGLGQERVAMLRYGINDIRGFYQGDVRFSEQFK
The test is described as follows: Inhibitory concentration against Streptococcus pneumoniae Phenylalanyl-tRNA synthetase. The procedure, abridged: as §1

Test [3] addresses T3, Phenylalanine--tRNA ligase alpha subunit (Haemophilus influenzae (strain ATCC 51907 / DSM 11121 / KW20 / Rd), UniProt P43819). As to the kind of experiment: Inhibitory concentration against Haemophilus influenzae Phenylalanyl-tRNA synthetase. Put shortly: as §1
In test [4] the target is T4, Phenylalanine--tRNA ligase, mitochondrial (Rattus norvegicus, UniProt Q6AYQ3).
T4 sequence (Q6AYQ3 whole entry): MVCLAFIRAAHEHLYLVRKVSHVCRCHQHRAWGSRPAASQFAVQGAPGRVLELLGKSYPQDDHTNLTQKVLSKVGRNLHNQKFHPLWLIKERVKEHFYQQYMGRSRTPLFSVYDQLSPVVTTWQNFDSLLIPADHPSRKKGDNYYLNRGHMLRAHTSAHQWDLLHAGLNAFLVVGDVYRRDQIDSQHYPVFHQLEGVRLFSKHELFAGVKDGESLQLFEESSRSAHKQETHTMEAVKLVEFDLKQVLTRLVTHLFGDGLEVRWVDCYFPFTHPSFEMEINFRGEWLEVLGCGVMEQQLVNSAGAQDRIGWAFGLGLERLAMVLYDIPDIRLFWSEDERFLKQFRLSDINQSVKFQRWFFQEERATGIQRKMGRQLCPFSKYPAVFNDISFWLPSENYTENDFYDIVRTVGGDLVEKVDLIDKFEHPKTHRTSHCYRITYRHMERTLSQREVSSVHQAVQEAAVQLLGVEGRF
The test is described as follows: Inhibitory concentration against Phenylalanyl-tRNA synthetase from rat liver. The procedure, abridged:
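Mammalian FRS isolated from rat liver; IC50 determined to assess selectivity against the bacterial enzyme.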

For test [5], the target named is T3, Phenylalanine--tRNA ligase alpha subunit. The test is described as follows: Inhibitory concentration against Haemophilus influenzae Phenylalanyl-tRNA synthetase; NI=no inhibition at 300 nM. The procedure, abridged: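 Recombinant FRS from the named species, overexpressed in E. coli and purified. IC50 measured in the full aminoacylation reaction with SPA readout. Phenylalanine set at the Km of each enzyme.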

The target of test [6] is T1, Phenylalanine--tRNA ligase alpha subunit. The test is described as follows: Inhibitory concentration against […] Phenylalanyl-tRNA synthetase. The procedure, abridged: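 Recombinant S. aureus WCUH29 FRS, cloned and overexpressed in E. coli, then purified. IC50 measured in the full aminoacylation reaction with SPA readout. Phenylalanine set at the enzyme's Km.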

The values that follow come from ChEMBL document CHEMBL1144382, “Discovery and optimisation of potent, selective, ethanolamine inhibitors of bacterial phenylalanyl tRNA synthetase” (Bioorg Med Chem Lett, 2005).

T3 sequence (P43819 whole entry): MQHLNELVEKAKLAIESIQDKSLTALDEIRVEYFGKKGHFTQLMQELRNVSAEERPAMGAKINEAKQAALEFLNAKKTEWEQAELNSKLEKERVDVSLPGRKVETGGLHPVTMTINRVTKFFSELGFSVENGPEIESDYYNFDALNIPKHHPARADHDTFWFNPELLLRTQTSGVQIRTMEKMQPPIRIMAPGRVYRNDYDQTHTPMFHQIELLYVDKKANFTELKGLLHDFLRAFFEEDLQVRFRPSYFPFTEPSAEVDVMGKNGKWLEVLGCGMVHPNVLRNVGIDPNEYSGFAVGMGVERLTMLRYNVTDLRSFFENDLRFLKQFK

In turn, `C=CCOc1ccccc1CNCC(O)c1cccc(C(F)(F)F)c1` (stereo not given) registered an IC50 in test [1] of 58 nM. This lies in the double-digit nanomolar range.

As to `CNC(=O)CNC(=O)COc1ccccc1CNCC(O)c1cc(Br)cs1` (stereo not given), 120 nM corresponded to half-maximal inhibition in test [1] (IC50).

Consider `COc1ccccc1CNCC(O)c1cc(C(F)(F)F)ccc1C(F)(F)F` (stereo not given), for which the IC50 in test [1] is above 10000 nM.

Molecule `OC(CNCc1ccccc1Oc1ccccc1)c1cc(Br)cs1` (stereo not given) showed an IC50 in test [1] of 120 nM.

`CN(CCO)C(=O)COc1ccccc1CNCC(O)c1cc(Br)cs1` (stereo not given): in test [1], the IC50 came out at 110 nM.

For the molecule `COc1cccc(C(O)CNCc2ccccc2OCc2ccccc2)c1` (stereo not given), the IC50 in test [1] was found to be 83 nM.

As to `OC(CNCc1ccccc1OCCN1CCOCC1)c1cc(Br)cs1` (stereo not given), half-maximal inhibition in test [1] (IC50) required 18 nM.

For the molecule `O=C(O)c1ccccc1CNCC(O)c1cccc(C(F)(F)F)c1` (stereo not given), in test [1], the IC50 amounted to 2500 nM. This IC50 lies about 140-fold higher than the previous one.

`OCCOc1ccccc1CNCC(O)c1cc(Br)cs1` (stereo not given) gave an IC50 in test [1] of 8 nM.

For the molecule `OC(CNCc1ccccc1OC(F)F)c1cccc(C(F)(F)F)c1` (stereo not given), the IC50 in test [1] amounted to 260 nM. Compared with the last molecule, the IC50 is about 32-fold higher.

Regarding `COc1ccccc1CNCC(O)c1ccccc1C(F)(F)F` (stereo not given), in test [1], the IC50 was above 10000 nM.

For the molecule `NC(=O)COc1ccccc1CNCC(O)c1cc(Br)cs1` (stereo not given), the IC50 in test [1] came to 42 nM.

Regarding `OC(CNCc1ccccc1OCc1cccnc1)c1cc(Br)cs1` (stereo not given), half-maximal inhibition in test [1] (IC50) required 18 nM.

The molecule `COc1ccccc1CNCC(O)c1cccc(Br)c1` (stereo not given) registered an IC50 in test [1] of 110 nM.

Consider `CNC(=O)CNC(=O)CCOc1ccccc1CNCC(O)c1cc(Br)cs1` (stereo not given), for which, in test [1], the IC50 was 36 nM. Against the preceding molecule, the IC50 is about 3.1-fold lower.

The molecule `N#CCOc1ccccc1CNCC(O)c1cc(Br)cs1` (stereo not given) came in with an IC50 in test [1] of 49 nM.

Molecule `CCNC(=O)COc1ccccc1CNCC(O)c1cc(Br)cs1` (stereo not given) showed an IC50 in test [1] of 32 nM.

In test [1], `OC(CNCc1ccccc1OCc1ccccn1)c1cc(Br)cs1` (stereo not given) returned an IC50 of 43 nM.

In test [1], `COc1ccccc1CNCC(O)c1cccc(C(F)(F)F)c1` (stereo not given) had an IC50 of 160 nM. Compared with the last molecule, the IC50 is about 3.7-fold higher.

Turning to `OC(CNCc1ccccc1OCc1ccccc1)c1cc(Br)cs1` (stereo not given), the IC50 in test [1] came to 10 nM; in test [2], 280 nM; in test [3], 1500 nM.

Regarding `COc1ccccc1CNCC(O)c1cccc(C)c1` (stereo not given), in test [1], half-maximal inhibition (IC50) required 110 nM.

As for `O=C(O)CCOc1ccccc1CNCC(O)c1cc(Br)cs1` (stereo not given), it took 58 nM to reach half-maximal inhibition in test [1] (IC50).

For the molecule `OC(CNCc1ccccc1OCc1ccncc1)c1cc(Br)cs1` (stereo not given), the values for the IC50 in test [1] and in test [4] were 16 nM and 90000 nM, respectively.

On to `OC(CNCc1ccccc1OCc1ccccc1)c1cccc(C(F)(F)F)c1` (stereo not given), for which the IC50 in test [1] stood at 50 nM.

`OC(CNCc1ccccc1OCc1ccccc1)c1cccc(I)c1` (stereo not given) came in with an IC50 in test [1] of 32 nM.

In test [1], `COc1ccccc1CNCC(O)c1ccc(C(F)(F)F)cc1` (stereo not given) yielded a half-maximal inhibitory concentration (IC50) above 10000 nM.

As to `Oc1ccccc1CNCC(O)c1cccc(C(F)(F)F)c1` (stereo not given), in test [1], half-maximal inhibition (IC50) required 100 nM.

`Cc1ccccc1CNCC(O)c1cccc(C(F)(F)F)c1` (stereo not given) showed an IC50 in test [1] of 790 nM. This IC50 is about 7.9-fold higher than that of the molecule before.

In test [1], `C=CCOc1ccccc1CNCC(O)c1cc(Br)cs1` (stereo not given) came in with an IC50 of 18 nM.

Molecule `OC(CNCc1ccccc1OCc1ccccc1)c1cccc(Cl)c1` (stereo not given) returned an IC50 in test [1] of 31 nM.

In test [1], `COc1ccccc1CNCC(O)c1cc(Br)cs1` (stereo not given) registered an IC50 of 50 nM.

On to `O=C1c2ccccc2C(=O)N1CCCCOc1ccccc1CNCC(O)c1cc(Br)cs1` (stereo not given), for which, in test [1], the IC50 is 69 nM.

As for `CN(CCO)C(=O)CCCOc1ccccc1CNCC(O)c1cc(Br)cs1` (stereo not given), in test [1], the IC50 is 26 nM.

For the molecule `OCc1cccc(C(O)CNCc2ccccc2OCc2ccccc2)c1` (stereo not given), in test [1], the concentration for half-maximal inhibition (IC50) was determined as 570 nM.

Molecule `COc1ccccc1CNCC(O)c1cccc(OC(F)(F)F)c1` (stereo not given) yielded an IC50 in test [1] of 190 nM.

`COc1ccccc1CNCC(O)c1cccc(OCc2ccccc2)c1` (stereo not given): in test [1], the IC50 is above 10000 nM.

As to `NCCOc1ccccc1CNCC(O)c1cc(Br)cs1` (stereo not given), 220 nM corresponded to half-maximal inhibition in test [1] (IC50).

Consider `CN(CCO)C(=O)CCOc1ccccc1CNCC(O)c1cc(Br)cs1` (stereo not given), for which half-maximal inhibition in test [1] (IC50) required 25 nM.

With `OCCOc1ccccc1CNC[C@@H](O)c1cc(Br)cs1`, the IC50 in test [1] was 3.7 nM; in test [2], 190 nM; in test [3], 56 nM.

In test [1], `OC(CNCc1ccccc1OCc1ccccc1)c1cc(C(F)(F)F)cc(C(F)(F)F)c1` (stereo not given) had an IC50 above 10000 nM.

The molecule `CS(=O)(=O)c1ccc(COc2ccccc2CNCC(O)c2cc(Br)cs2)cc1` (stereo not given) showed an IC50 in test [1] of 26 nM.

In turn, `CNC(=O)CNC(=O)CCCOc1ccccc1CNCC(O)c1cc(Br)cs1` (stereo not given) returned an IC50 in test [1] of 30 nM. This IC50 and that of the molecule before are within 1.5-fold of each other.

For the molecule `NCCCCOc1ccccc1CNCC(O)c1cc(Br)cs1` (stereo not given), the midpoint of inhibition in test [1], the IC50, lay at 22 nM.

In turn, `COCOc1ccccc1CNCC(O)c1cc(Br)cs1` (stereo not given) displayed an IC50 in test [1] of 35 nM. Compared with the last molecule, the IC50 is about 1.6-fold higher.

`O=C1c2ccccc2C(=O)N1CCOc1ccccc1CNCC(O)c1cc(Br)cs1` (stereo not given) returned an IC50 in test [1] of 250 nM.

Turning to `OC(CNCc1ccccc1)c1cccc(C(F)(F)F)c1` (stereo not given), the figures for the IC50 result in test [5], in test [6] and in test [1] were “No inhibition”, 160 nM and 160 nM, respectively.

Regarding `OC(CNCc1ccccc1OCc1nc2ccccc2[nH]1)c1cc(Br)cs1` (stereo not given), the IC50 came out at 26 nM in test [1], 250 nM in test [2] and 150 nM in test [3].

On to `OCCOc1ccccc1CNC[C@H](O)c1cc(Br)cs1`, for which the IC50 in test [1], in test [2] and in test [3] was above 1000 nM each time.

As for `O=C(O)CCCOc1ccccc1CNCC(O)c1cc(Br)cs1` (stereo not given), the midpoint of inhibition in test [1], the IC50, lay at 43 nM.

Broadly, the IC50 is the concentration that gives 50% inhibition. A higher IC50 goes with weaker potency in that assay.
